Measurements taken from ChEMBL document CHEMBL3286102, “Benzofuran derivatives as anticancer inhibitors of mTOR signaling” (Eur J Med Chem, 2014).
The source made the active and inactive calls. The rule behind the calls is not given here.

Legend:
SQ20B = test: Cytotoxicity against human SQ20B cells after 72 hrs by MTT assay; type: functional, cell-based
Method in brief: (§1)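 Monolayer culture in RPMI with 10% fetal calf serum, 2 mM glutamine, penicillin/streptomycin, 37 °C, humidified 5% CO2, checked for Mycoplasma. Cells seeded at 2 × 10³/well; after drug exposure, 0.4 mg/ml MTT for 4 h at 37 °C. Formazan dissolved in DMSO, absorbance read at 560 nm. Untreated cells served as positive control, drug medium without cells as negative control.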

mTORC1 (Homo sapiens) [1] = target: T1, mTORC1 (Homo sapiens) (UniProt P42345+Q8N122+Q9BVC4); test: Inhibition of mTORC1 in human SK-HEP1 cells assessed as reduction of S6 phosphorylation at 0.1 to 8 uM after 24 hrs by Western blotting; type: cell-based
Method in brief: (§2)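 Membranes were blocked in 5% milk/0.05% Tween 20-PBS and probed overnight with primary antibody against p-S6, p-4EBP1 or p-Akt (S473). Detection used HRP secondary antibody and enhanced chemiluminescence.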

mTORC1 (Homo sapiens) [2] = target: T1, mTORC1 (Homo sapiens); test: Inhibition of mTORC1 in human SK-HEP1 cells assessed as reduction of 4-EBP1 phosphorylation at 0.1 to 8 uM after 24 hrs by Western blotting; type: cell-based; method in brief: as §2
mTORC1 (Homo sapiens) [3] = target: T1, mTORC1 (Homo sapiens); test: Inhibition of mTORC1 in human COLO205 cells assessed as reduction of S6 phosphorylation at 0.1 to 8 uM after 24 hrs by Western blotting; type: cell-based; conditions: COLO 205; method in brief: as §2
mTORC1 (Homo sapiens) [4] = target: T1, mTORC1 (Homo sapiens); test: Inhibition of mTORC1 in human COLO205 cells assessed as reduction of 4-EBP1 phosphorylation at 0.1 to 8 uM after 24 hrs by Western blotting; type: cell-based; conditions: COLO 205; method in brief: as §2
HOP-62 = test: Cytotoxicity against human HOP62 cells after 72 hrs by MTT assay; type: functional, cell-based; method in brief: as §1
COLO 205 = test: Cytotoxicity against human COLO205 cells after 72 hrs by MTT assay; type: functional, cell-based; method in brief: as §1
mTORC1 (Homo sapiens) [5] = target: T1, mTORC1 (Homo sapiens); test: Inhibition of mTORC1 in human SK-HEP1 cells assessed as AKT phosphorylation at Ser473 at 0.1 to 8 uM after 24 hrs by Western blotting; type: cell-based; method in brief: as §2
mTORC1 (Homo sapiens) [6] = target: T1, mTORC1 (Homo sapiens); test: Inhibition of mTORC1 in human COLO205 cells assessed as AKT phosphorylation at Ser473 at 0.1 to 8 uM after 24 hrs by Western blotting; type: cell-based; conditions: COLO 205; method in brief: as §2

T1 sequence (Q8N122 whole entry, looked up, other chains not shown): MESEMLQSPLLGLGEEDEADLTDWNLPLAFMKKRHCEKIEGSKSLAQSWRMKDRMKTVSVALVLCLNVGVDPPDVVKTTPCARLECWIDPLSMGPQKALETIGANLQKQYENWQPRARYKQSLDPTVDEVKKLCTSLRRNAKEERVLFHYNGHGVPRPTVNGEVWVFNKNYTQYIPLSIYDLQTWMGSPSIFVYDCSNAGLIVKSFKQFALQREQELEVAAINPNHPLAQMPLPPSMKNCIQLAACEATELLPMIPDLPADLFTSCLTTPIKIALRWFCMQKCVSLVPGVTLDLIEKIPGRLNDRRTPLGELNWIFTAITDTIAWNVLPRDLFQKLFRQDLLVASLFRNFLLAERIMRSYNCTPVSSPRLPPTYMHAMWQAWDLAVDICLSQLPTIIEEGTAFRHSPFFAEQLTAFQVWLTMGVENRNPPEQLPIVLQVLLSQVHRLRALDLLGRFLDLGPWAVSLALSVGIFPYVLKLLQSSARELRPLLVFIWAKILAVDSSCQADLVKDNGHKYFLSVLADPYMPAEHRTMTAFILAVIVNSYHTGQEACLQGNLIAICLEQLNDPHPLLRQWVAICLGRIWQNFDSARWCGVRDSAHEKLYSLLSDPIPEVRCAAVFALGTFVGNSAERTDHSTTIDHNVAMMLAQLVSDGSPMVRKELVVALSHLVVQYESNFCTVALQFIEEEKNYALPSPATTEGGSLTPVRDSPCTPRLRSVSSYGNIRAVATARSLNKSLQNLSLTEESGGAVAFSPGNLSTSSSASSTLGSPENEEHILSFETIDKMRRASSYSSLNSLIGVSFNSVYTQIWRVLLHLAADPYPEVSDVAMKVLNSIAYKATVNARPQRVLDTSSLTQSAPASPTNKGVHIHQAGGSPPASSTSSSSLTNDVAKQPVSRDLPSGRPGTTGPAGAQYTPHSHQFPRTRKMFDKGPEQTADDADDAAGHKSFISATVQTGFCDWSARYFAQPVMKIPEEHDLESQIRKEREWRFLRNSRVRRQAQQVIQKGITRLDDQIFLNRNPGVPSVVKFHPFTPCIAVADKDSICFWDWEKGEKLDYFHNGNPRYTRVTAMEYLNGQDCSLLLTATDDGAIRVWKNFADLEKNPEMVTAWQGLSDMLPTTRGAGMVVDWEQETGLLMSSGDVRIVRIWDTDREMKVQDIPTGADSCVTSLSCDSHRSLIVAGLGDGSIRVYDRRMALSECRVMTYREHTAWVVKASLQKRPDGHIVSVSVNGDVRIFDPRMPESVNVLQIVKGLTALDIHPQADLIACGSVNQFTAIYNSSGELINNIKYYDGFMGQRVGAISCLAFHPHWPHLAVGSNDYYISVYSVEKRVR
T1 sequence (Q9BVC4 whole entry, looked up, other chains not shown): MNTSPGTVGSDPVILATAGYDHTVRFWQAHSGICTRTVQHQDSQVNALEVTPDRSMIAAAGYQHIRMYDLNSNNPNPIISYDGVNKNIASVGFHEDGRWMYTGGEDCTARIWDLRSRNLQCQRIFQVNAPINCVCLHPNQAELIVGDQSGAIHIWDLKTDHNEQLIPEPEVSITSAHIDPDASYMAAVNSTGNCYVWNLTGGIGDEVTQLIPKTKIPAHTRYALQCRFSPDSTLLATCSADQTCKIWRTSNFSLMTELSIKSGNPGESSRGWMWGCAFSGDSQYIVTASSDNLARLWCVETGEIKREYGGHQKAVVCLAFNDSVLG

Compound | IC50 (SQ20B) | also measured
COc1ccccc1-c1cc2c(CN3CCC(N4CCCCC4)CC3)c(O)ccc2o1 | 1.3 µM | –
Oc1ccc2oc(-c3cccc(Cl)c3)cc2c1CN1CCC(N2CCCCC2)CC1 | 0.92 µM | –
Oc1ccc2oc(-c3ccc4ccccc4c3)cc2c1CN1CCC(N2CCCCC2)CC1 | 2.8 µM | –
COc1ccc2oc(-c3ccccc3)cc2c1CN1CCC(N2CCCCC2)CC1 | 2.5 µM | –
COc1ccc(-c2cc3c(CN4CCC(N5CCCCC5)CC4)c(O)ccc3o2)cc1 | 0.85 µM | –
Oc1ccc2[nH]c(-c3ccccc3)nc2c1CN1CCC(N2CCCCC2)CC1 | 21 µM | –
CO[C@H]1C[C@@H]2CC[C@@H](C)[C@@](O)(O2)C(=O)C(=O)N2CCCC[C@H]2C(=O)O[C@H]([C@H](C)C[C@@H]2CC[C@@H](O)[C@H](OC)C2)CC(=O)[C@H](C)/C=C(\C)[C@@H](O)[C@@H](OC)C(=O)[C@H](C)C[C@H](C)/C=C/C=C/C=C/1C | – | inhibition (mTORC1 (Homo sapiens) [1]): Active; inhibition (mTORC1 (Homo sapiens) [2]): Active; inhibition (mTORC1 (Homo sapiens) [3]): Active; inhibition (mTORC1 (Homo sapiens) [4]): Active
O=S(=O)(Nc1ccc2oc(-c3ccccc3)cc2c1CN1CCC(N2CCCCC2)CC1)C(F)(F)F | 2.1 µM | –
CN(C)Cc1c(O)ccc2oc(-c3ccccc3)cc12 | 32 µM | –
OCc1c(-c2ccccc2)oc2ccc(O)c(CN3CCC(N4CCCCC4)CC3)c12 | 3.4 µM | –
COc1cccc2cc(-c3nc([C@H]4CC[C@H](C(=O)O)CC4)n4ncnc(N)c34)[nH]c12 | – | Activity (HOP-62): Active; Activity (COLO 205): Active
c1ccc(-c2cc3c(CN4CCC(N5CCCCC5)CC4)nccc3o2)cc1 | 18 µM | –
Oc1ccc2oc(-c3ccccc3Cl)cc2c1CN1CCC(N2CCCCC2)CC1 | 2.6 µM | –
Oc1ccc2c(ccn2Cc2ccccc2)c1CN1CCC(N2CCCCC2)CC1 | 17 µM | –
Cc1c(-c2ccccc2)oc2ccc(O)c(CN3CCC(N4CCCCC4)CC3)c12 | 1.2 µM | –
Oc1ccc2oc(-c3ccccc3)cc2c1CN1CCC(N2CCCCC2)CC1 | 1.4 µM | Activity (HOP-62): Active; Activity (COLO 205): Active
Oc1ccc2oc(-c3ccco3)cc2c1CN1CCC(N2CCCCC2)CC1 | 4 µM | –

Compound | IC50 (SQ20B) | also measured
Oc1ccc2oc(-c3cccs3)cc2c1CN1CCC(N2CCCCC2)CC1 | 2.7 µM | –
COc1cccc(-c2cc3c(CN4CCC(N5CCCCC5)CC4)c(O)ccc3o2)c1 | 2 µM | –
Oc1ccc2cc(-c3ccccc3)oc2c1CN1CCC(N2CCCCC2)CC1 | 11 µM | –
O=S(=O)(Oc1ccc2oc(-c3ccccc3)cc2c1CN1CCC(N2CCCCC2)CC1)C(F)(F)F | 2.8 µM | –
Oc1ccc2oc(-c3cccc4ccccc34)cc2c1CN1CCC(N2CCCCC2)CC1 | 0.86 µM | –
Oc1ccc2oc(-c3ccccc3OCc3ccccc3)cc2c1CN1CCC(N2CCCCC2)CC1 | 0.38 µM | Activity (HOP-62): Active; Activity (COLO 205): Active
Oc1ccc2occ(-c3ccccc3)c2c1CN1CCC(N2CCCCC2)CC1 | 11 µM | –
COc1ccc2oc(-c3ccccc3OCc3ccccc3)cc2c1CN1CCC(N(C)C)CC1 | 0.46 µM | Activity (HOP-62): Active; Activity (COLO 205): Active; inhibition (mTORC1 (Homo sapiens) [1]): Active; inhibition (mTORC1 (Homo sapiens) [2]): Active; inhibition (mTORC1 (Homo sapiens) [3]): Active; inhibition (mTORC1 (Homo sapiens) [4]): Active
COc1ccc(-c2cc3c(CN4CCC(N(C)C)CC4)c(O)ccc3o2)cc1 | 1.2 µM | –
Cn1c(-c2ccccc2)cc2c(CN3CCC(N4CCCCC4)CC3)c(O)ccc21 | 19 µM | –
Oc1ccc2oc(-c3ccccc3)nc2c1CN1CCC(N2CCCCC2)CC1 | 6.5 µM | –
Oc1ccc2oc(-c3ccc(Cl)c(Cl)c3)cc2c1CN1CCC(N2CCCCC2)CC1 | 2.3 µM | –
Oc1ccc2oc(-c3ccc(Cl)cc3)cc2c1CN1CCC(N2CCCCC2)CC1 | 0.86 µM | –
c1ccc(-c2cc3c(CN4CCC(N5CCCCC5)CC4)cccc3o2)cc1 | 7.5 µM | –
COc1ccc(-c2cc3c(CN4CCC(N5CCCCC5)CC4)c(O)ccc3o2)c(OC)c1 | 1.1 µM | –
CCOC(=O)c1c(-c2ccccc2)oc2ccc(O)c(CN3CCC(N4CCCCC4)CC3)c12 | 1.5 µM | –
CO[C@H]1C[C@@H]2CC[C@@H](C)[C@@](O)(O2)C(=O)C(=O)N2CCCC[C@H]2C(=O)O[C@H]([C@H](C)C[C@@H]2CC[C@@H](OCCO)[C@H](OC)C2)CC(=O)[C@H](C)/C=C(\C)[C@@H](O)[C@@H](OC)C(=O)[C@H](C)C[C@H](C)/C=C/C=C/C=C/1C [EVEROLIMUS] | 7.3 µM | Activity (HOP-62): inactive; Activity (COLO 205): Active; inhibition (mTORC1 (Homo sapiens) [1]): Active; inhibition (mTORC1 (Homo sapiens) [2]): Active; inhibition (mTORC1 (Homo sapiens) [5]): inactive; inhibition (mTORC1 (Homo sapiens) [3]): Active; inhibition (mTORC1 (Homo sapiens) [4]): Active; inhibition (mTORC1 (Homo sapiens) [6]): inactive
